Experimental data taken from ChEMBL document CHEMBL4406804, “Discovery of a Potent Steroidal Glucocorticoid Receptor Antagonist with Enhanced Selectivity against the Progesterone and Androgen Receptors (OP-3633)” (J Med Chem, 2019).
pEC50, pIC50: −log10 of the molar value. Activity calls are given as the source filed them. The calls are words filed in the database; no cut-off is given here.

Columns and labels:
Type in all cases: cell-based
Androgen receptor [1] = target: T1, Androgen receptor (Homo sapiens, UniProt P10275); assay: Agonist activity at human androgen receptor in human LNCAP cells harboring firefly luciferase gene after 20 hrs by One-Glo luciferase reporter gene assay relative to mifepristone
T1 sequence (P10275 whole entry): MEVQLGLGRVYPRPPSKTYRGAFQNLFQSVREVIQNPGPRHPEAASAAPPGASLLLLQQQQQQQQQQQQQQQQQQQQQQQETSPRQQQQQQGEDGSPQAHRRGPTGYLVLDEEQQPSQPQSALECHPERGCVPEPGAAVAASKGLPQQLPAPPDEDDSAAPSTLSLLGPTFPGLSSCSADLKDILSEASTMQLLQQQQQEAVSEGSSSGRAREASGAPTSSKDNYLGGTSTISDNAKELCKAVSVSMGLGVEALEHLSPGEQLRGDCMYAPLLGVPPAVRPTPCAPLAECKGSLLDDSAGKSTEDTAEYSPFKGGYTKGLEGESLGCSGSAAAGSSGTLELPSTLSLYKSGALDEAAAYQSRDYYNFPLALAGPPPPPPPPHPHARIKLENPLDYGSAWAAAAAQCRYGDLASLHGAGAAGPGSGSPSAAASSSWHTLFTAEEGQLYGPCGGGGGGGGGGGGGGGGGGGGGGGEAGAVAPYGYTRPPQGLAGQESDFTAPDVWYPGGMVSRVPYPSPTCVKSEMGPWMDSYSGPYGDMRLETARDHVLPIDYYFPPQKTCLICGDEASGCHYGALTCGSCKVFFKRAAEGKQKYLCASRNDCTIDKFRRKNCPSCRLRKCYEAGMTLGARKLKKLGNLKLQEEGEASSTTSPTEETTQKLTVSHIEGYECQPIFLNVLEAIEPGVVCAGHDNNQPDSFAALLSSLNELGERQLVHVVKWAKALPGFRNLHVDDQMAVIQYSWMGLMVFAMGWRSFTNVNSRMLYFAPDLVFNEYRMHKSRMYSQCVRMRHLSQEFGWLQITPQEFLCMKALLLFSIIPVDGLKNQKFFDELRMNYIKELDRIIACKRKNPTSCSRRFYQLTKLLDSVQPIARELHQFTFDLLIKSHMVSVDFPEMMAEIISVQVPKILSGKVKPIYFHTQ
In short: (§1)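 Cell-based luciferase reporter assays for GR, AR and PR, run in agonist and antagonist modes. Potency and Emax are averages of at least two determinations, reported with SD.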

Glucocorticoid receptor = target: T2, Glucocorticoid receptor (Homo sapiens, UniProt P04150); assay: Antagonist activity at human glucocorticoid receptor expressed in CHO-K1 cells harboring firefly luciferase gene after 20 hrs by One-Glo luciferase reporter gene assay
T2 sequence (P04150 whole entry): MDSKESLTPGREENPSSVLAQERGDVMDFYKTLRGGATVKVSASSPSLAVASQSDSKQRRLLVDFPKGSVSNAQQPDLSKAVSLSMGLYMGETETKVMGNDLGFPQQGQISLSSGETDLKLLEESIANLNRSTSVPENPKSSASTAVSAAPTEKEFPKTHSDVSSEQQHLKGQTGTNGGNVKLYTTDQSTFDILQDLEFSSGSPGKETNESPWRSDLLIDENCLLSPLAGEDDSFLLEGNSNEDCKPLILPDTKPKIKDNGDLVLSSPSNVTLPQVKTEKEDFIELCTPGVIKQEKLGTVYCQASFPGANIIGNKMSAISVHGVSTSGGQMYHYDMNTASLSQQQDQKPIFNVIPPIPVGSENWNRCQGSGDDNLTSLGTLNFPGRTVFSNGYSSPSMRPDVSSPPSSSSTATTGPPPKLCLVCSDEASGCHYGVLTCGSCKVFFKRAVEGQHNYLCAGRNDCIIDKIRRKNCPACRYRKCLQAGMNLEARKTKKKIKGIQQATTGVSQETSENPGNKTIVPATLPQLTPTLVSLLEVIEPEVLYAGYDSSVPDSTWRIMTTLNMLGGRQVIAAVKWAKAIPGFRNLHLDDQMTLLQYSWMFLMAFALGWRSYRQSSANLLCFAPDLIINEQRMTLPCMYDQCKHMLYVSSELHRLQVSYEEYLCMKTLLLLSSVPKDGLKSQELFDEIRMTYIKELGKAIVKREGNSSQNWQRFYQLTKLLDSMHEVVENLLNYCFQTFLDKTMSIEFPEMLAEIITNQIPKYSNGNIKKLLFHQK

Androgen receptor [2] = target: T1, Androgen receptor; assay: Agonist activity at human androgen receptor in human LNCAP cells harboring firefly luciferase gene after 20 hrs by One-Glo luciferase reporter gene assay
Progesterone receptor = target: T3, Progesterone receptor (Homo sapiens, UniProt P06401); assay: Antagonist activity at human progesterone receptor expressed in CHO-K1 cells harboring firefly luciferase gene after 20 hrs by One-Glo luciferase reporter gene assay; in short: as §1
T3 sequence (P06401 whole entry): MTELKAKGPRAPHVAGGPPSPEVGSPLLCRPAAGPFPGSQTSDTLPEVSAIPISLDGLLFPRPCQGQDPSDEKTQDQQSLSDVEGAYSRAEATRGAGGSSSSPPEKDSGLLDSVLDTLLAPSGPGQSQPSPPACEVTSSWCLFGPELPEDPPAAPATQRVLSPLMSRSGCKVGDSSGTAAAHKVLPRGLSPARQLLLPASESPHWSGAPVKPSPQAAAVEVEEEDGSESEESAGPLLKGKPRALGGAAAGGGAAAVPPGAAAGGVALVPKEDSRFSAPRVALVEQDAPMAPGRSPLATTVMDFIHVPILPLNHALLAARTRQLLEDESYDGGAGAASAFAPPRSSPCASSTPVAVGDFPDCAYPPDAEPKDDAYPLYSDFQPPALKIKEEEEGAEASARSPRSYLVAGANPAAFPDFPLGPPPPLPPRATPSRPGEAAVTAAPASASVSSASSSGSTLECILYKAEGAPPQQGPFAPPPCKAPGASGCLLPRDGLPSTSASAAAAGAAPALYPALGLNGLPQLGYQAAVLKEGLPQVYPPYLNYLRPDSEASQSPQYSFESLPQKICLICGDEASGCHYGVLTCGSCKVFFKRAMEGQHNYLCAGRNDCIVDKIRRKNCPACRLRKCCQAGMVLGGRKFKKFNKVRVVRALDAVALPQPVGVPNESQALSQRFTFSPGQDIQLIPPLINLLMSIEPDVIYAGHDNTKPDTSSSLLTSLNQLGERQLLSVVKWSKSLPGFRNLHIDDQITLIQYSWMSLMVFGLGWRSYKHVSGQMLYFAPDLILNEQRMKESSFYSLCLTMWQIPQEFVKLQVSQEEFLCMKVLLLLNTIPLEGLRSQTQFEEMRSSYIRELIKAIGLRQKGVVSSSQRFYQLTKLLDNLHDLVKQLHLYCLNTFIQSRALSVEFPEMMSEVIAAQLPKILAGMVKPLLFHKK

[3] = target: T4, Progesterone receptor (Homo sapiens) (UniProt P06401); assay: Agonist activity at human progesterone receptor expressed in CHO-K1 cells harboring firefly luciferase gene after 20 hrs by One-Glo luciferase reporter gene assay; in short: as §1
T4 sequence (whole entry): T3 sequence (P06401 whole entry)

Androgen receptor [4] = target: T1, Androgen receptor; assay: Antagonist activity at human androgen receptor in human LNCAP cells harboring firefly luciferase gene after 20 hrs by One-Glo luciferase reporter gene assay; in short: as §1
Homo sapiens = species: Homo sapiens; assay: Selectivity ratio, ratio of IC50 for human androgen receptor in human LNCAP cells to IC50 for human glucocorticoid receptor expressed in CHO-K1 cells harboring firefly luciferase gene

SMILES | Emax at 20 h (Androgen receptor [1]) [%] | pIC50 (Glucocorticoid receptor) | pEC50 (Androgen receptor [2]) | pIC50 (Progesterone receptor) | agonist activity [3] | pIC50 (Androgen receptor [4]) | Ratio (Homo sapiens)
CC#C[C@]1(O)CC[C@H]2[C@@H]3CCC4=CC(=O)CC[C@]4(C)[C@H]3[C@@H](c3ccc(-n4cccc4)cc3)C[C@@]21C | 16.5 | 7.28 | < 5.60 | 6.28 | inactive | 6.45 | 
CCC(C)(C)C#C[C@]1(O)CC[C@H]2[C@@H]3CCC4=CC(=O)CC[C@@H]4[C@H]3[C@@H](c3ccc(N(C)C)cc3)C[C@@]21C | 7.3 | 7.90 | < 5.60 | 7.68 | inactive | 6.76 | 10 to 30
COCC#C[C@]1(O)CC[C@H]2[C@@H]3CCC4=CC(=O)CC[C@]4(C)[C@H]3[C@@H](c3ccc(N(C)C)cc3)C[C@@]21C | 17.5 | 6.94 | < 5.60 | 5.37 | inactive | < 5.30 | 
CC#C[C@]1(O)CC[C@H]2[C@@H]3CCC4=CC(=O)CC[C@]4(C)[C@H]3[C@@H](c3ccc(N4CCCC4)cc3)C[C@@]21C | 10.6 | 7.24 | < 5.60 | 5.39 | inactive | 5.50 | 
CC#C[C@]1(O)CC[C@H]2[C@@H]3CCC4=CC(=O)CC[C@]4(C)[C@H]3[C@@H](OCc3ccc(Cl)cc3)C[C@@]21C | 47.8 | 7.75 | 5.72 | 8.09 | inactive | 7.07 | 
CN1CCN(c2ccc([C@H]3C[C@@]4(C)[C@@H](CC[C@@]4(O)C#CC(C)(C)C)[C@@H]4CCC5=CC(=O)CC[C@@H]5[C@H]43)cc2)CC1 | 7.9 | 7.45 | < 5.60 | 7.60 | inactive | 6.00 | 10 to 30
CC(C)C#C[C@]1(O)CC[C@H]2[C@@H]3CCC4=CC(=O)CC[C@]4(C)[C@H]3[C@@H](c3ccc(N(C)C)cc3)C[C@@]21C | 8.3 | 7.21 | < 5.60 | 5.68 | inactive | < 5.30 | 
CC#C[C@]1(O)CC[C@H]2[C@@H]3CCC4=CC(=O)CC[C@]4(C)[C@H]3[C@@H](c3ccc(OC)cc3)C[C@@]21C | 14.1 | 7.23 | < 5.60 | 5.77 | inactive | 6.25 | 
CCC#C[C@]1(O)CC[C@H]2[C@@H]3CCC4=CC(=O)CC[C@]4(C)[C@H]3[C@@H](c3ccc(N(C)C)cc3)C[C@@]21C | 13.2 | 7.13 | < 5.60 | 5.81 | inactive | 5.53 | 
CCN(CC)c1ccc([C@H]2C[C@@]3(C)[C@@H](CC[C@@]3(O)C#CC(C)(C)C)[C@@H]3CCC4=CC(=O)CC[C@@H]4[C@H]32)cc1 | 9.4 | 7.86 | < 5.60 | 8.22 | inactive | 6.58 | 10 to 30
CC#C[C@]1(O)CC[C@H]2[C@@H]3CCC4=CC(=O)CC[C@]4(C)[C@H]3[C@@H](c3ccc(N(C)CCOC)cc3)C[C@@]21C | 20 | 7.28 | < 5.60 | 5.79 | inactive | 5.89 | 
CN(C)c1ccc([C@H]2C[C@@]3(C)[C@@H](CC[C@@]3(O)C#CC(F)(F)F)[C@@H]3CCC4=CC(=O)CC[C@]4(C)[C@H]32)cc1 | 7.3 | 7.33 | < 5.60 | 6.04 | inactive | 6.19 | 
CC#C[C@]1(O)CC[C@H]2[C@@H]3CCC4=CC(=O)CC[C@]4(C)[C@H]3[C@@H](c3ccc(N(C)C(C)C)cc3)C[C@@]21C | 55.9 | 7.69 | 5.94 | 6.28 | inactive | 5.65 | 
